Legend:
[1] = Cytotoxicity against mock-infected human MT2 cells assessed as reduction in cell viability incubated for 48 hrs by cell-titer Glo assay; type: cell-based
Procedure, shortened: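 Uninfected MT-2 cells received RPMI medium instead of viral supernatant and were treated in parallel with the same fivefold dilutions (100–0.032 μM). […] Values are the mean of at least three independent experiments.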

[2] = test system: Human immunodeficiency virus 1; assay: Antiviral activity against HIV1 NL4.3-Ren infected in human MT2 cells assessed as inhibition of viral growth measured 48 hrs post infection by luminometry; type: functional, organism-based; conditions: Human immunodeficiency virus 1, NL4.3-Ren, MT2, 48 h
Procedure, shortened: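 MT-2 cells infected with X4-tropic HIV-1 NL4.3-Ren supernatant produced in 293T cells. Fivefold serial dilutions from 100 to 0.032 μM were tested. At 48 h postinfection, cells were lysed and Renilla luciferase RLU were measured. IC50 was fitted from the dose–response curve; values are the mean of at least three independent experiments.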

[3] = test system: Human immunodeficiency virus 1; assay: Antiviral activity against HIV1 NL4.3-Ren infected in human MT2 cells assessed as inhibition of viral growth at 10 uM measured 48 hrs post infection by luminometry; type: functional; conditions: Human immunodeficiency virus 1, NL4.3-Ren, MT2, 48 h
[4] = Selectivity index, ratio of CC50 for mock-infected human MT2 cells to IC50 for HIV1 NL4.3-Ren infected in human MT2 cells; type: functional
[5] = test system: Human immunodeficiency virus 1; assay: Antiviral activity against HIV1 NL4.3-Ren infected in human MT2 cells assessed as inhibition of viral growth by measuring relative luminescence units at 10 uM measured 48 hrs post infection by luminometry relative to untreated control; type: functional; design: scale not given: the % may be the effect or the level left

Structure (SMILES)	CC50 at 48 h [1] [µM]	IC50 [2] [µM]	inhibition at 10 µM [3] [%]	Ratio CC50/IC50 [4]	Activity [5] [%]
C=C(C(=O)O)[C@@H]1CC[C@]2(C)CC[C@]3(C)[C@H](CC[C@@H]4[C@@]5(C)CCC(=O)C(C)(C)[C@@H]5CC[C@]43C)[C@@H]12	> 100	100	> 50	–	–
C=C(CO)[C@@H]1CC[C@]2(C)CC[C@]3(C)[C@H](CC[C@@H]4[C@@]5(C)CCC(=O)C(C)(C)[C@@H]5[C@H](O)C[C@]43C)[C@@H]12	20	9.5	> 50	2.1	–
C=C(C)[C@@H]1CC[C@]2(CO)CC[C@]3(C)[C@H](CC[C@@H]4[C@@]5(C)CC[C@@H](O)C(C)(C)[C@@H]5CC[C@]43C)[C@@H]12 [3-EPI-BETULIN]	20	8.8	> 50	2.3	–
C=C(C)[C@@H]1CC[C@]2(C)CC[C@]3(C)[C@H](C[C@@H](O)[C@@H]4[C@@]5(C)C=CC(=O)C(C)(C)[C@@H]5CC[C@]43C)[C@@H]12	60.4	8.7	> 50	6.9	–
C=C(C)[C@@H]1CC[C@]2(C)CC[C@]3(C)[C@@H](CC[C@@H]4[C@@]5(C)[C@@H](O)C[C@H](O)C(C)(C)[C@@H]5CC[C@]43C)[C@@H]12 [GLOCHIDIOL]	20	13.9	> 50	1.4	–
C=C(C=O)[C@@H]1CC[C@]2(COC(C)=O)CC[C@]3(C)[C@H](CC[C@@H]4[C@@]5(C)CC[C@H](O)C(C)(C)[C@@H]5CC[C@]43C)[C@@H]12	14.2	1.7	> 50	8.2	0
C=C(C=O)[C@@H]1CC[C@]2(C)CC[C@]3(C)[C@H](CC[C@@H]4[C@@]5(C)CCC(=O)C(C)(C)[C@@H]5[C@H](O)C[C@]43C)[C@@H]12	10.4	7.9	> 50	1.3	5
C=C(C)[C@@H]1CC[C@]2(C=O)CC[C@]3(C)[C@H](CC[C@@H]4[C@@]5(C)CCC(=O)C(C)(C)[C@@H]5CC[C@]43C)[C@@H]12 [BETULONAL]	20	4.2	> 50	4.8	–
C=C1C(=O)O[C@@H]2C[C@]3(C)CC[C@]4(C)[C@H](CC[C@@H]5[C@@]6(C)CCC(=O)C(C)(C)[C@@H]6CC[C@]54C)[C@H]3[C@H]12 [OCHRACEOLIDE A]	> 100	39	> 50	>2.6	–
C=C(COC(C)=O)[C@@H]1CC[C@]2(C)CC[C@]3(C)[C@H](CC[C@@H]4[C@@]5(C)CCC(=O)C(C)(C)[C@@H]5CC[C@]43C)[C@@H]12	36.2	13.1	> 50	2.8	–
C=C(C=O)[C@@H]1CC[C@]2(C)CC[C@]3(C)[C@H](CC[C@@H]4[C@@]5(C)CCC(=O)C(C)(C)[C@@H]5CC[C@]43C)[C@@H]12	5.7	1.4	> 50	4.2	0
C=C(C)[C@@H]1CC[C@]2(COC(C)=O)CC[C@]3(C)[C@H](CC[C@@H]4[C@@]5(C)CCC(=O)C(C)(C)[C@@H]5CC[C@]43C)[C@@H]12	20	13.4	> 50	1.5	–
CC(C)(O)[C@@H]1CC[C@]2(C)CC[C@]3(C)[C@H](CC[C@@H]4[C@@]5(C)CCC(=O)C(C)(C)[C@@H]5[C@H](O)C[C@]43C)[C@@H]12	> 100	7	> 50	>14.3	–
C=C(C)[C@@H]1CC[C@]2(C(=O)O)CC[C@]3(C)[C@H](CC[C@@H]4[C@@]5(C)CC[C@H](OC(=O)CC(C)(C)C(=O)O)C(C)(C)[C@@H]5CC[C@]43C)[C@@H]12 [BEVIRIMAT]	> 10	0.01	> 50	>1000	–
C=C(C)[C@@H]1CC[C@]2(CO)CC[C@]3(C)[C@H](CC[C@@H]4[C@@]5(C)CCC(=O)C(C)(C)[C@@H]5CC[C@]43C)[C@@H]12 [BETULONE]	> 100	4.1	> 50	>24.5	–
C=C(C)[C@@H]1CC[C@]2(C)CC[C@]3(C)[C@H](CC[C@@H]4[C@@]5(CO)CC[C@H](O)C(C)(C)[C@@H]5CC[C@]43C)[C@@H]12	20	6.9	> 50	2.9	–
